Compound activity from PubChem BioAssay.
Only some compounds are listed: those with a hit (about 12% of all), similar ones and a draw of the others.
L major viab: reduces viability of Leishmania major promastigotes; resazurin fluorescence viability; AID 1063; inhibition, % at 10 µM; 200,000 compounds, 9% hits;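 note: promastigotes grown with compound for 44 hours at 28 °C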
CHOP inh: inhibitors of CHOP induction in ER stress response | CHO-K1 CHOP-promoter luciferase, tunicamycin-induced, 15-18 h | inhibition, % at 10 µM | 220,000 compounds, 3.8% hits | AID 2732;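 active = compounds that reduced the stress-induced luciferase reporter signal by more than about 70% of percent inhibition, limit read from the data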;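 note: 0% = tunicamycin plus vehicle and 100% = wells without tunicamycin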
PKD1 kinase inh: blocks activity of human protein kinase D1 | PKD1 kinase fluorescence polarization assay | Q15139 | inhibition, % (test concentration not listed) | 200,000 compounds, 0.056% hits
Rad51 HR inh: blocks human Rad51 in homologous recombination; hRad51 DNA strand exchange, fluorescence dequenching; inhibition, % at 10 µM; 200,000 compounds, 0.085% hits;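 active = inhibition above 40% at the single screening dose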;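 note: 0% = DMSO control wells and 100% = blanks with heterologous ssDNA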
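material = hRad51 filaments on single-stranded DNA | timing = filaments 15 min 37 °C, then compound 30 min | signal = FRET fluorescence dequenching, excitation 485 nm, emission 520 nm | benchmarks = control wells and blank wells on each plate | evaluation = percent inhibition relative to plate controls and blanks | compound = 10 µM final, single point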
Wee1 stabilizer: inhibitors of human Wee1 degradation; P30291; HeLa Luc-Wee1K328M stability, luciferase luminescence; 100% = proteasome inhibitor MG132 effect; reporter increase, % at 5 µM; 220,000 compounds, 1.2% hits; AID 1321;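 active = activation above the mean of all tested compounds plus 3 SD, set per screening run, cut at about 8.8% in these data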;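 note: cells exposed to compound for 20 h before luminescence read; 0% = DMSO alone and 100% = MG132 at 30 µM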
Target sequence (P30291 whole entry K328M): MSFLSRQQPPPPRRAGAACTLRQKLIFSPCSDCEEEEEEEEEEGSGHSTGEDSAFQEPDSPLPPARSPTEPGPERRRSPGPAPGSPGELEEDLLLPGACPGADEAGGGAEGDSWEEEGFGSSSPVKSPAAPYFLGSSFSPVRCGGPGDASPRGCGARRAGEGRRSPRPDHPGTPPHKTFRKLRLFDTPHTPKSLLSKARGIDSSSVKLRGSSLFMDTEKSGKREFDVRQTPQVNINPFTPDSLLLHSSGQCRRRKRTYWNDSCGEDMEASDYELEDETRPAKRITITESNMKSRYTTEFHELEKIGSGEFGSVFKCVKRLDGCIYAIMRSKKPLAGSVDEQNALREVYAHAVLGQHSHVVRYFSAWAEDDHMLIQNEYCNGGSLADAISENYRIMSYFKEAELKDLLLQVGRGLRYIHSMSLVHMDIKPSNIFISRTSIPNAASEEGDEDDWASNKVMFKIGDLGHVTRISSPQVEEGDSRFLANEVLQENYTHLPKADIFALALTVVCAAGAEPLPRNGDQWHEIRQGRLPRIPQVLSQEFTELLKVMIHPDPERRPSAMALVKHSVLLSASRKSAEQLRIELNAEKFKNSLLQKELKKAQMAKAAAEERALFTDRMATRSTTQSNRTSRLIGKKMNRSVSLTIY
Arbovirus anti: antivirals against arbovirus infection | arbovirus infection cell-based antiviral screen | inhibition, % at 10 µM | 200,000 compounds, 0.37% hits | AID 1251; in the data active = inhibition above about 30%
* hit, by the source's call. Cut-off read from the data, not from the text of the source, unless noted: active = inhibition above about 50%; inactive = the rest.

O=C(Nc1nnc(-c2ccc3c(c2)CCCC3)o1)C1COc2ccccc2O1 (stereo unspecified) was read as L major viab -6, CHOP inh 63, PKD1 kinase inh -13, Rad51 HR inh 2, Wee1 stabilizer -1 and Arbovirus anti -13.
CCC(=O)Nc1ccc2nc(C3CC3)n(Cc3ccc(C(C)(C)C)cc3)c(=O)c2c1 was read as CHOP inh 47, Rad51 HR inh -2 and Wee1 stabilizer 0.
Screening CC(C)CCCCCCNC(=S)Nc1ccc(S(=O)(=O)N2CCOCC2)cc1 returned L major viab 50, CHOP inh 76*, PKD1 kinase inh -13, Rad51 HR inh -11, Wee1 stabilizer 2 and Arbovirus anti 6.
`O=C(NC(=S)NNC(=O)c1ccc(Cl)cc1Cl)c1cccnc1` gave L major viab 37, CHOP inh 34, PKD1 kinase inh 7, Rad51 HR inh -8, Wee1 stabilizer -1 and Arbovirus anti -7.
For COCCN(C(=S)Nc1c(C)cc(C)cc1C)C(C)c1cccs1 (stereo unspecified) the results were L major viab 98*, CHOP inh 16, PKD1 kinase inh 1, Rad51 HR inh -9, Wee1 stabilizer 2 and Arbovirus anti -8.
`CCCC(=O)Nc1ccc(C(=O)Nc2ccc([N+](=O)[O-])cc2OC)cc1` gave L major viab 4, CHOP inh 13, PKD1 kinase inh 1, Rad51 HR inh 2, Wee1 stabilizer 4 and Arbovirus anti 0.
For O=C(Cn1c2ccccc2c(=O)c2ccccc21)Nc1cccc(F)c1 the results were L major viab 1, CHOP inh 77*, PKD1 kinase inh 3, Rad51 HR inh -4, Wee1 stabilizer -5 and Arbovirus anti 4.
`Cc1[nH]c2ccccc2c1C(c1ccncc1)N1CCCCC1` (stereo unspecified) gave L major viab 41, CHOP inh -56, PKD1 kinase inh 1, Rad51 HR inh 3, Wee1 stabilizer -3 and Arbovirus anti 3.
Clc1ccc(SCCN2CCNCC2)cc1 was read as L major viab 100*, CHOP inh -14, PKD1 kinase inh -3, Rad51 HR inh -8, Wee1 stabilizer 3 and Arbovirus anti -16.
`CCn1c(SCc2ccc(C#N)cc2)nnc1-c1cccc(Cl)c1` gave L major viab 1, CHOP inh -21, PKD1 kinase inh 2, Rad51 HR inh -4, Wee1 stabilizer 1 and Arbovirus anti -6.
Screening Oc1cccc2ccc(/C=C/c3cccs3)nc12 returned L major viab 94*, CHOP inh 12, PKD1 kinase inh -3, Rad51 HR inh -1, Wee1 stabilizer 4 and Arbovirus anti -12.
Screening COc1ccc2ncc(S(=O)(=O)c3ccccc3)c(N3CCN(c4ccccc4)CC3)c2c1 returned L major viab 99*, CHOP inh 13, PKD1 kinase inh -6, Rad51 HR inh 1, Wee1 stabilizer 0 and Arbovirus anti 1.
For CSc1nsc2nc(=O)c(/C=C3\C=Nc4ccccc43)c(N)n12 the results were L major viab 13, CHOP inh 1, PKD1 kinase inh 1, Rad51 HR inh -9, Wee1 stabilizer 1 and Arbovirus anti 38*.
For Cc1ccc(C(C)C)c(OCCCNCc2cccnc2)c1 the results were L major viab 87*, CHOP inh 4, PKD1 kinase inh 0, Rad51 HR inh 23, Wee1 stabilizer -1 and Arbovirus anti -15.
`CC(=O)Oc1ccccc1N(C(C)=O)S(=O)(=O)c1ccc2ccccc2c1` gave L major viab 7, CHOP inh 12, PKD1 kinase inh 0, Rad51 HR inh 22, Wee1 stabilizer -3 and Arbovirus anti -4.
`c1ccc(Cn2nnc3c(NCc4ccc5c(c4)OCO5)nc(C4CC4)nc32)cc1` gave L major viab 1, CHOP inh -48, PKD1 kinase inh 5, Rad51 HR inh -2, Wee1 stabilizer -4 and Arbovirus anti -11.
Screening Cn1c(=O)cc(C(=O)N/N=C/c2ccc(F)cc2)[nH]c1=O returned CHOP inh -1, Rad51 HR inh 1 and Wee1 stabilizer -1.
Screening Cc1nnc(NC(=O)c2nn(CC(C)C)c(=O)c3ccccc23)s1 returned L major viab 6, CHOP inh -3, PKD1 kinase inh 4, Rad51 HR inh 2, Wee1 stabilizer 10* and Arbovirus anti 6.
For CCN(CC)c1ccc(NC(=O)c2ccccc2OCC(=O)OC)cc1 the results were L major viab -5, CHOP inh 3, PKD1 kinase inh 2, Rad51 HR inh -6, Wee1 stabilizer 3 and Arbovirus anti 5.
For COc1ccc(/C(C)=C(\C#N)C(=O)OC(C)C)cc1OC the results were L major viab -7, CHOP inh 12, PKD1 kinase inh 1, Rad51 HR inh -3, Wee1 stabilizer -2 and Arbovirus anti -9.
S=C(Nc1ccccc1Oc1ccccc1)NC1CCCC1 was read as L major viab 61*, CHOP inh 9, PKD1 kinase inh -8, Rad51 HR inh 4, Wee1 stabilizer 0 and Arbovirus anti 14.
`Cc1nn(CCCC(=O)Nc2cc(Oc3ccc(F)cc3)cc([N+](=O)[O-])c2)c(C)c1[N+](=O)[O-]` gave L major viab 100*, CHOP inh 67, PKD1 kinase inh -8, Rad51 HR inh 17, Wee1 stabilizer 0 and Arbovirus anti -21.
Screening Cc1cccc(N2C(=O)CSC23CCCCC3)c1 returned L major viab 9, CHOP inh 17, PKD1 kinase inh -2, Rad51 HR inh 1, Wee1 stabilizer 7 and Arbovirus anti -2.
For CCCCCC/C(=N/O)c1ccccn1 the results were L major viab 91*, CHOP inh 54, PKD1 kinase inh -8, Rad51 HR inh 7, Wee1 stabilizer -1 and Arbovirus anti -38.
CCCN(CCC)CCCNc1ccc2nnc(-c3ccc(F)cc3)n2n1 was read as L major viab 59*, CHOP inh 15, PKD1 kinase inh 4, Rad51 HR inh -6, Wee1 stabilizer 0 and Arbovirus anti -25.
For O=C(Nc1ccc(-c2nc3ccccc3[nH]2)cc1)c1cccc(N2C(=O)CCC2=O)c1 the results were L major viab 49, CHOP inh 18, PKD1 kinase inh -9, Rad51 HR inh 3, Wee1 stabilizer 0 and Arbovirus anti 1.
Cn1nc(C(F)(F)F)c(-c2ccc(Br)cc2)c1NC(=O)Nc1ccc(F)cc1F was read as CHOP inh 77*, Rad51 HR inh 15 and Wee1 stabilizer -2.
For O=C(Cc1ccccc1)Nc1nc(=O)c2ccccc2s1 the results were L major viab -1, CHOP inh 20, PKD1 kinase inh -4, Rad51 HR inh 9, Wee1 stabilizer 2 and Arbovirus anti 3.
`Cc1cc(C(=O)CSc2nc3ccccc3c(=O)n2C)c(C)n1CC1CCCO1` (stereo unspecified) gave L major viab 2, CHOP inh 74*, PKD1 kinase inh -1, Rad51 HR inh 13, Wee1 stabilizer 0 and Arbovirus anti -2.
`CCOc1ccc(/C=N/Nc2ccccn2)cc1` gave L major viab 16, CHOP inh 21, PKD1 kinase inh 3, Rad51 HR inh 10, Wee1 stabilizer 7 and Arbovirus anti -13.
Screening O=C(NC1=NCCS1)c1cccc(NC(=O)c2ccco2)c1 returned L major viab 99*, CHOP inh 27, PKD1 kinase inh -8, Rad51 HR inh 11, Wee1 stabilizer -1 and Arbovirus anti -1.
